In ChEMBL document CHEMBL1128288, “7-Azetidinylquinolones as antibacterial agents. 3. Synthesis, properties and structure-activity relationships of the stereoisomers containing a 7-(3-amino-2-methyl-1-azetidinyl) moiety” (J Med Chem, 1995):
≈ marks a conversion by molar mass, not a printed value.

Key:
Pseudomonas aeruginosa [1] = assay: In vitro antibacterial activity measured as minimum inhibitory concentration was evaluated on Pseudomonas aeruginosa ATCC 10145 (Pa).; type: functional; conditions: Pseudomonas aeruginosa, ATCC 10145; read-out: MIC
Method in brief: (§1)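 Serial 2-fold agar dilution in Mueller Hinton medium, run side by side with reference quinolones. Inoculum 10^5 cfu/mL; compound range 0.007–16 µg/mL.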

Bacillus subtilis = assay: In vitro antibacterial activity measured as minimum inhibitory concentration was evaluated on Bacillus subtilis ATCC 6633(Bs).; type: functional; conditions: Bacillus subtilis, ATCC 6633; read-out: MIC; method in brief: as §1
Bacillus cereus = assay: In vitro antibacterial activity measured as minimum inhibitory concentration was evaluated on Bacillus cereus ATCC 11778 (Bc).; type: functional; conditions: Bacillus cereus, ATCC 11778; read-out: MIC; method in brief: as §1
Proteus vulgaris = assay: In vitro antibacterial activity measured as minimum inhibitory concentration was evaluated on proteus vulgaris ATCC 8427 (Pv).; type: functional; conditions: Proteus vulgaris, ATCC 8427; read-out: MIC; method in brief: as §1
[2] = tested on: Staphylococcus epidermidis; assay: In vitro antibacterial activity measured as minimum inhibitory concentration was evaluated on Staphylococcus epidermidis ATCC 155-1 (Se).; type: functional; conditions: Staphylococcus epidermidis, ATCC 155-1; read-out: MIC; method in brief: as §1
Klebsiella pneumoniae = assay: In vitro antibacterial activity measured as minimum inhibitory concentration was evaluated on klebsiella pneumoniae ATCC 10031 (Kp).; type: functional; conditions: Klebsiella pneumoniae, ATCC 10031; read-out: MIC
Method in brief: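 Serial 2-fold agar dilution in Mueller Hinton medium, run side by side with reference quinolones.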

Enterococcus faecalis = assay: In vitro antibacterial activity measured as minimum inhibitory concentration was evaluated on Streptococcus faecalis ATCC 10541 (Sf).; type: functional; conditions: Enterococcus faecalis, ATCC 10541; read-out: MIC; method in brief: as §1
[3] = mouse, in vivo, po, 50 mg/kg
Staphylococcus aureus [4] = assay: In vitro antibacterial activity measured as minimum inhibitory concentration was evaluated on Staphylococcus aureus ATCC 25178 (Sa).; type: functional; conditions: Staphylococcus aureus, ATCC 25178; read-out: MIC; method in brief: as §1
Escherichia coli [5] = assay: In vitro antibacterial activity measured as minimum inhibitory concentration, was evaluated on Escherichia coli ATCC 23559(Ec).; type: functional; conditions: Escherichia coli, ATCC 23559; read-out: MIC; method in brief: as §1
Morganella morganii = assay: In vitro antibacterial activity measured as minimum inhibitory concentration was evaluated on morganella morganii ATCC 8019 (Mm).; type: functional; conditions: Morganella morganii, ATCC 8019; read-out: MIC; method in brief: as §1
Enterobacter cloacae = assay: In vitro antibacterial activity measured as minimum inhibitory concentration, was evaluated on Enterobacter cloacae ATCC 23355 (Ecl).; type: functional; conditions: Enterobacter cloacae, ATCC 23355; read-out: MIC
Staphylococcus aureus [6] = assay: In vivo efficacy as ED50 against Staphylococcus aureus HS-93 by oral administration in mice.; type: functional; conditions: Staphylococcus aureus, po; read-out: ED50
Method in brief: (§2)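 Mice, 4 groups of 10, infected intraperitoneally with slightly more than the LD100 of the organism. A single oral dose was given immediately after infection, with four doses (one per group) chosen from in vitro activity. Survival was scored after one week. ED50 (total dose, mg/kg, protecting 50%) was interpolated among group survival rates.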

Pseudomonas aeruginosa [7] = assay: In vivo efficacy as ED50 against Pseudomonas aeruginosa HS-116 by oral administration in mice.; type: functional; conditions: Pseudomonas aeruginosa, po; read-out: ED50; method in brief: as §2
Escherichia coli [8] = assay: In vivo efficacy as ED50 against Escherichia coli HM-42 by oral administration in mice.; type: functional; conditions: Escherichia coli, po; read-out: ED50; method in brief: as §2

Compound | MIC (Pseudomonas aeruginosa [1]) | MIC (Bacillus subtilis) | MIC (Bacillus cereus) | MIC (Proteus vulgaris) | MIC [2] | MIC (Klebsiella pneumoniae) | MIC (Enterococcus faecalis) | AUC [3] | MIC (Staphylococcus aureus [4]) | MIC (Escherichia coli [5]) | MIC (Morganella morganii) | MIC (Enterobacter cloacae) | ED50 (Staphylococcus aureus [6]) | ED50 (Pseudomonas aeruginosa [7]) | ED50 (Escherichia coli [8])
CCn1cc(C(=O)O)c(=O)c2c(N)c(F)c(N3C[C@H](N)[C@H]3C)c(F)c21 | 0.5 µg/mL (≈ 1.42 µM) | 0.06 µg/mL (≈ 0.17 µM) | 0.25 µg/mL (≈ 0.71 µM) | 0.25 µg/mL (≈ 0.71 µM) | 0.25 µg/mL (≈ 0.71 µM) | 0.25 µg/mL (≈ 0.71 µM) | 0.25 µg/mL (≈ 0.71 µM) | 12500 ng·h/mL | 0.12 µg/mL (≈ 0.341 µM) | 0.25 µg/mL (≈ 0.71 µM) | 0.06 µg/mL (≈ 0.17 µM) | 0.06 µg/mL (≈ 0.17 µM) | – | – | –
C[C@@H]1[C@@H](N)CN1c1cc2c(cc1F)c(=O)c(C(=O)O)cn2-c1ccc(F)cc1F | 8 µg/mL (≈ 19.8 µM) | 0.25 µg/mL (≈ 0.62 µM) | 0.5 µg/mL (≈ 1.24 µM) | 2 µg/mL (≈ 4.96 µM) | 0.25 µg/mL (≈ 0.62 µM) | 0.25 µg/mL (≈ 0.62 µM) | 4 µg/mL (≈ 9.92 µM) | 35900 ng·h/mL | 0.25 µg/mL (≈ 0.62 µM) | 0.5 µg/mL (≈ 1.24 µM) | 1 µg/mL (≈ 2.48 µM) | 1 µg/mL (≈ 2.48 µM) | 16.1 mg/kg | 90 mg/kg | 10 mg/kg
C[C@H]1COc2c(N3CC(C)(N)C3)c(F)cc3c(=O)c(C(=O)O)cn1c23 | 0.5 µg/mL (≈ 1.44 µM) | 0.015 µg/mL (≈ 0.0432 µM) | 0.25 µg/mL (≈ 0.72 µM) | 0.25 µg/mL (≈ 0.72 µM) | 0.12 µg/mL (≈ 0.345 µM) | 0.015 µg/mL (≈ 0.0432 µM) | 0.5 µg/mL (≈ 1.44 µM) | 8500 ng·h/mL | 0.25 µg/mL (≈ 0.72 µM) | 0.015 µg/mL (≈ 0.0432 µM) | 0.015 µg/mL (≈ 0.0432 µM) | 0.015 µg/mL (≈ 0.0432 µM) | 19.1 mg/kg | 121 mg/kg | 6.7 mg/kg
C[C@@H]1[C@@H](N)CN1c1nc2c(cc1F)c(=O)c(C(=O)O)cn2C1CC1 | 2 µg/mL (≈ 6.02 µM) | 0.06 µg/mL (≈ 0.181 µM) | 0.25 µg/mL (≈ 0.752 µM) | 0.5 µg/mL (≈ 1.5 µM) | 0.25 µg/mL (≈ 0.752 µM) | 0.06 µg/mL (≈ 0.181 µM) | 2 µg/mL (≈ 6.02 µM) | 22300 ng·h/mL | 0.5 µg/mL (≈ 1.5 µM) | 0.12 µg/mL (≈ 0.361 µM) | 0.25 µg/mL (≈ 0.752 µM) | 0.12 µg/mL (≈ 0.361 µM) | – | – | –
C[C@@H]1[C@@H](N)CN1c1c(F)c(N)c2c(=O)c(C(=O)O)cn(C3CC3)c2c1F | 0.12 µg/mL (≈ 0.329 µM) | 0.015 µg/mL (≈ 0.0412 µM) | 0.015 µg/mL (≈ 0.0412 µM) | 0.06 µg/mL (≈ 0.165 µM) | 0.015 µg/mL (≈ 0.0412 µM) | 0.015 µg/mL (≈ 0.0412 µM) | 0.12 µg/mL (≈ 0.329 µM) | 11400 ng·h/mL | 0.015 µg/mL (≈ 0.0412 µM) | 0.015 µg/mL (≈ 0.0412 µM) | 0.015 µg/mL (≈ 0.0412 µM) | 0.015 µg/mL (≈ 0.0412 µM) | 11.4 mg/kg | 96 mg/kg | 4.1 mg/kg
C[C@@H]1[C@@H](N)CN1c1cc2c(cc1F)c(=O)c(C(=O)O)cn2C1CC1 | 4 µg/mL (≈ 12.1 µM) | 0.25 µg/mL (≈ 0.754 µM) | 1 µg/mL (≈ 3.02 µM) | 1 µg/mL (≈ 3.02 µM) | 1 µg/mL (≈ 3.02 µM) | 0.25 µg/mL (≈ 0.754 µM) | 2 µg/mL (≈ 6.04 µM) | 2200 ng·h/mL | 1 µg/mL (≈ 3.02 µM) | 0.25 µg/mL (≈ 0.754 µM) | 0.5 µg/mL (≈ 1.51 µM) | 0.25 µg/mL (≈ 0.754 µM) | – | – | –
CC1C(N)CN1c1c(F)cc2c(=O)c(C(=O)O)cn(-c3ccc(F)cc3F)c2c1F (centres undefined) | 1 µg/mL (≈ 2.37 µM) | 0.06 µg/mL (≈ 0.142 µM) | 0.12 µg/mL (≈ 0.285 µM) | 0.5 µg/mL (≈ 1.19 µM) | 0.12 µg/mL (≈ 0.285 µM) | 0.06 µg/mL (≈ 0.142 µM) | 1 µg/mL (≈ 2.37 µM) | – | 0.12 µg/mL (≈ 0.285 µM) | 0.06 µg/mL (≈ 0.142 µM) | 0.12 µg/mL (≈ 0.285 µM) | 0.06 µg/mL (≈ 0.142 µM) | 10 mg/kg | 61 mg/kg | 2.3 mg/kg
C[C@@H]1[C@@H](N)CN1c1c(F)cc2c(=O)c(C(=O)O)cn(-c3ccc(F)cc3)c2c1F | 0.5 µg/mL (≈ 1.24 µM) | 0.06 µg/mL (≈ 0.149 µM) | 0.12 µg/mL (≈ 0.298 µM) | 0.25 µg/mL (≈ 0.62 µM) | 0.25 µg/mL (≈ 0.62 µM) | 0.015 µg/mL (≈ 0.0372 µM) | 1 µg/mL (≈ 2.48 µM) | 40900 ng·h/mL | 0.12 µg/mL (≈ 0.298 µM) | 0.06 µg/mL (≈ 0.149 µM) | 0.12 µg/mL (≈ 0.298 µM) | 0.015 µg/mL (≈ 0.0372 µM) | 4.8 mg/kg | 53 mg/kg | 2.1 mg/kg
C[C@@H]1[C@@H](N)CN1c1c(F)cc2c(=O)c(C(=O)O)cn3c2c1OC[C@@H]3C | 4 µg/mL (≈ 11.5 µM) | 0.12 µg/mL (≈ 0.345 µM) | 0.5 µg/mL (≈ 1.44 µM) | 0.5 µg/mL (≈ 1.44 µM) | 0.25 µg/mL (≈ 0.72 µM) | 0.06 µg/mL (≈ 0.173 µM) | 1 µg/mL (≈ 2.88 µM) | – | 0.25 µg/mL (≈ 0.72 µM) | 0.25 µg/mL (≈ 0.72 µM) | 0.12 µg/mL (≈ 0.345 µM) | 0.25 µg/mL (≈ 0.72 µM) | 46.1 mg/kg | 53 mg/kg | 50 mg/kg
